MrgX1 antag: antagonists of human MrgX1 receptor, primary screen, HEK293 cells, Fluo-4 calcium flux | Mas-related G-protein coupled receptor member X1 (Homo sapiens), Q96LB2 | BAM8-22 antagonism; active compounds read low | B-score at 10 µM | hit rate 1.3% among 310,000 | AID 588676, 2011;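 active = calcium-response B-score plate-corrected more than 3 library SD below zero, starting fluorescence within 5 deviations, no agonist response on first addition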;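 note: peak minus trough fluorescence over baseline after final BAM8-22 challenge near maximal dose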
Target sequence (Q96LB2 whole entry, looked up): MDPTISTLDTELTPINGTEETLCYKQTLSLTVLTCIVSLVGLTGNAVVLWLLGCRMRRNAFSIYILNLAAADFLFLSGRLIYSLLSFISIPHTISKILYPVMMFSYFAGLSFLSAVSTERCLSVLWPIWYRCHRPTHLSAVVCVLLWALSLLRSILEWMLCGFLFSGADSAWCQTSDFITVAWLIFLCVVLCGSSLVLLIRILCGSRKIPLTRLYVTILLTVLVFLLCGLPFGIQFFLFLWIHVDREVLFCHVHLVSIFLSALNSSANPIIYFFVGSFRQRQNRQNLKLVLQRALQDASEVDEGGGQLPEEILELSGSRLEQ
MrgX1 PAM: positive allosteric modulators of MrgX1, primary screen, HEK293 cells, Fluo-4 calcium flux | AID 588675, 2011 | B-score at 10 µM | hit rate 0.63% among 310,000 | FDSS; active compounds read high;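 active = plate-corrected calcium response at least 3 library SD above typical, normal starting fluorescence, not activating the receptor alone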;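 note: compound read alongside a low EC10 to EC30 dose of BAM8-22 agonist; peak minus trough fluorescence over baseline measured at the second addition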
MrgX1 ag: agonists of human MrgX1 receptor, primary screen, HEK293 cells, Fluo-4 calcium flux | Mas-related G-protein coupled receptor member X1 (Homo sapiens), Q96LB2 | Fluo-4 calcium fluorescence, agonist mode; active compounds read high | B-score at 10 µM | hit rate 0.44% among 310,000;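 active = calcium response B-score plate-corrected fluorescence ratio at least 3 library SD, with starting fluorescence B-score inside 5 SD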
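Material – MrgX1-expressing HEK293 cells · Input – 15,000 cells seeded per well · Dosing – compound as first of three additions · Times – overnight seeding, then 1 h dark dye loading · Measured by – kinetic Fluo-4 NW fluorescence of intracellular calcium · Read-out – B-scored fluorescence response ratio · Benchmarks – positive and negative control wells on each plate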
RGS4 block: RGS4 inhibitors, primary screen, cell-based, HEK293 M3R inducible RGS4, calcium flux | Regulator of G-protein signaling 4 (Homo sapiens), P49798 | Fluo-4 calcium flux; active compounds read high; triggered by carbachol at its EC20 | B-score at 10 µM | hit rate 0.45% among 310,000 | AID 463165, 2010;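 active = B-score, a plate-corrected calcium signal, over three deviations above library mean, with baseline fluorescence within five deviations of library mean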;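 note: RGS4 expression induced by doxycycline in cells with stable M3 receptor; B-score is computed from the integrated fluorescence ratio over baseline after carbachol; higher B-score means a larger calcium signal and so more RGS4 inhibition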
Target sequence (P49798 whole entry, looked up): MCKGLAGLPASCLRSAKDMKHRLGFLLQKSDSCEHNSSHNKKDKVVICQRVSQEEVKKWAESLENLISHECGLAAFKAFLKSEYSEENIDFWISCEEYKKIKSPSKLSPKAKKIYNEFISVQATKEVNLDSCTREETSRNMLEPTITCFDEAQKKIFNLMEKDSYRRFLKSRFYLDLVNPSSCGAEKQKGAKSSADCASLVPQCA
RGS4 act: RGS4 potentiators or activators, primary screen, cell-based, HEK293 M3R inducible RGS4, calcium flux; carbachol calcium flux Fluo4; active compounds read low; hit rate 0.92% among 310,000; B-score at 10 µM;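 active = B-score of the integrated calcium signal more than 4 SD below the library mean, with starting fluorescence not abnormally high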;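 note: negative B-score means reduced calcium response which marks RGS4 activation or potentiation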
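test system = M3R-expressing HEK293 line, RGS4 induced by doxycycline | probe or stimulus = carbachol at ECmax as muscarinic agonist stimulus | timing = dye loading 30 min 37 °C, buffer rest 30 min RT | signal = calcium dye Fluo4 fluorescence | evaluation = B score from integrated fluorescence ratio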
MrgX1 PAM conf: MrgX1 positive allosteric modulators, duplicate retest, confirmation, HEK293 cells, Fluo-4 calcium flux | shares compounds with MrgX1 PAM | activation (ratio percentage), % at 10 µM | AID 602413, 2012 | Fluo-4 calcium fluorescence, FDSS | hit rate 13% among 1,200;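 active = ratio at least 3 SD above the weak peptide control, stable starting fluorescence, no direct agonism earlier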;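 note: compound followed by low BAM8-22 agonist challenge near EC20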
HEK293 Ca flux: nonspecific calcium signal in parental HEK293, confirmation, counter-screen for MrgX1 antagonist project, parental HEK293 cells, Fluo-4 calcium flux; shares compounds with MrgX1 antag; Fluo-4 calcium fluorescence, FDSS; fluorescence ratio F(max-min)/F0 at 10 µM; hit rate 2% among 4,000;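 active = duplicate-averaged calcium fluorescence ratio at least three times the standard deviation of buffer wells, a nonspecific response in parental cells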
HEK293 Ca counter: calcium response in parental HEK293 cells, primary screen, counter-screen for MrgX1 allosteric activator project, cell-based, Fluo-4 calcium flux, duplicate | fluorescence ratio F(max-min)/F0 at 10 µM | hit rate 0.4% among 4,000 | Fluo-4 fluorescence ratio; active compounds read high | shares compounds with MrgX1 antag | AID 624114, 2012;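 active = calcium fluorescence ratio, averaged over duplicates, at least 3 SD of the buffer-well ratio, meaning a nonspecific response in receptor-free cells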;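 note: untransfected parental HEK293 lacking MrgX1 used as counterscreen for MrgX1 allosteric activators; fluorescence change taken during the second addition on a kinetic imager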
HEK293 Ca cntr2: calcium response in parental HEK293 cells, primary screen, counter-screen for MrgX1 agonist project, cell-based, Fluo-4 calcium flux, duplicate, agonist mode. shares compounds with MrgX1 antag. fluorescence ratio F(max-min)/F0 at 10 µM. hit rate 8.7% among 4,000. Fluo-4 calcium fluorescence (FDSS); active compounds read high;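 active = calcium fluorescence ratio at least three times the spread of buffer wells, meaning a non-specific response in parental cells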
An asterisk follows results filed as active; i = inactive; . = not tested or not shown. Rows were chosen to be rich in hits. Some 3.5% of all compounds tested hit in one or more screens of this group.

SMILES	MrgX1 antag	MrgX1 PAM	MrgX1 ag	RGS4 block	RGS4 act	MrgX1 PAM conf	HEK293 Ca flux	HEK293 Ca counter	HEK293 Ca cntr2
COc1ccccc1NC(=O)C1CC(C)OC1=O (stereo not drawn)	i	i	i	i	i	.	.	.	.
CN1c2ccccc2Oc2nnc(N3CCN(Cc4ccccc4)CC3)cc21	i	12*	i	i	i	i	i	i	i
O=C(NCCN1CCC(Cc2ccccc2)CC1)C1CCN(S(=O)(=O)N2CCC3(CC2)OCCO3)CC1	i	i	i	i	i	.	.	.	.
CCOC(=O)N1CCC(NS(=O)(=O)c2ccc(C)cc2)CC1	i	8.2*	i	i	i	i	i	i	i
Cc1ccc2c(c1)NC(=O)C(CC(=O)O)O2 (stereo not drawn)	i	8.1*	i	i	i	i	i	i	i
Brc1ccc(Nc2nc(-c3cccnc3)cs2)cc1	i	i	i	i	i	.	.	.	.
Cc1cc(-c2nnnn2-c2ccc(C(F)(F)F)cc2)no1	i	7*	i	i	i	i	i	i	i
Cc1ccc(C(=O)Nc2nnc(NC(=S)Nc3ccccc3)s2)cc1	i	i	i	i	i	.	.	.	.
COc1cc(O)ccc1C(=O)CCc1ccc(O)cc1	i	i	i	i	i	.	.	.	.
CC1=NN(Cc2ccccc2)C(=O)C1	i	i	i	i	i	.	.	.	.
Cn1cc(CN2CCCC(C(=O)c3nccn3C)C2)c(-c2cccc(Cl)c2)n1 (stereo not drawn)	i	i	i	i	i	.	.	.	.
COc1ccc(/C(C)=N/NC(=O)c2ccccc2OCc2ccccc2)c(OC)c1	i	i	i	i	i	.	.	.	.
Clc1ccc(Cn2ncc3c(NCCN4CCOCC4)ncnc32)cc1	i	i	i	i	i	.	.	.	.
COc1cc(CNn2cn[nH]c2=S)cc(Br)c1OCc1ccccc1F	i	6.5*	i	i	i	i	i	i	i
O=C(COC(=O)c1cccs1)c1ccccc1	i	18*	i	i	i	i	i	i	i
CC(C)(C)c1nnc(NC(=O)CCS(=O)(=O)c2ccccc2)s1	i	43*	i	i	i	i	i	i	i
Cc1cc(/C=C2\NC(=O)N(Cc3ccc(Cl)cc3)C2=O)c(C)n1C	i	i	i	.	.	.	.	.	.
Cc1cc(-n2c(C)cc(C(=O)CCl)c2C)no1	i	10*	i	i	i	i	i	i	i
COc1cccc(C(=O)NCCn2ccc3ccccc32)c1	i	8.8*	i	i	i	i	i	i	i
O=C(COc1ccccc1)N1CCN=C1SCc1ccc(F)cc1	i	8.6*	i	i	i	i	i	i	i

Screening results from PubChem.
